FAK inh = FAK (human) kinase inhibition | Q05397 | biochemical FAK kinase activity assay | inhibition, %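 (tested at 7 µM)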 | 97,000 tested, 0.84% active; in the data active = inhibition above about 19%;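 note: 0% = DMSO and 100% = reference compound high control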
NFkB transloc inh = blocks IL-1B driven NFkB nuclear translocation in HUVEC cells | HUVEC IL-1B NFkB p65 nuclear translocation imaging | inhibition, % at 2 µM | 94,000 tested, 0.43% active;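 active = inhibition above about 30% together with a positive call from visual inspection of the well image, limit read from the data; inconclusive = inhibition above a set limit but visual check negative; inactive = inhibition not above a set limit, visual check negative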;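 note: nuclear over cytoplasmic p65 intensity ratio measured by imaging; 0% = IL-1B stimulated DMSO wells and 100% = unstimulated DMSO wells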
NFkB transloc pot = enhances IL-1B driven NFkB nuclear translocation | HUVEC IL-1B NFkB p65 nuclear translocation imaging | activation, % at 2 µM | 94,000 tested, 0.3% active | AID 819;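 active = activation above 40%, about the mean plus 3 SD, also judged a hit on visual image review; inconclusive = activation above 40% but not a hit on visual review; inactive = activation not above 40% and no visual hit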;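 note: percent activation is computed from the nuclear over cytoplasmic p65 intensity ratio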
HIV Rev-RRE inh = HIV Rev-RRE protein-RNA interaction inhibition; inhibition, % at 8 µM; 97,000 tested, 0.79% active; Rev peptide-RRE RNA binding, FRET;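 active = inhibition above the screen-wide mean plus 3 SD, cut at about 35% in these data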;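 note: 0% = median DMSO wells and 100% = median Neomycin B control wells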
Target sequence (P05866 whole entry, looked up): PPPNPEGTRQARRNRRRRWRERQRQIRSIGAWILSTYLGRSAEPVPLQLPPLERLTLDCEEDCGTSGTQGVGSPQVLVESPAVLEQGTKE
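Assay system: Labelled RRE RNA duplex and labelled Rev peptide | Times: 5 min preincubation and 15 min binding, 25 °C | Detection: FRET, ex 480 nm, em 540 and 671 nm | Evaluation: % inhibition of FRET ratio versus controls | Benchmarks: DMSO wells as 0% and neomycin B wells as 100% inhibition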
Measles CPE = protection of cells from measles virus; protection (pct of control), % at 4 µM; AID 841; Measles virus-infected cells, CPE protection, absorbance; 140,000 tested, 1.5% active; in the data active = protection mostly above about 24%, no sharp cut-off; inactive = mostly below about 26%
IL1B cytotox = HUVEC cytotoxicity counter-screen, IL-1B stimulated; HUVEC cell count loss, Hoechst imaging; cell count reduction, % at 2 µM; 94,000 tested, 0.41% active; AID 845;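 active = cell count reduction more than 3 SD above the screen-wide mean, cut at about 70% in these data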;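 note: normalized per plate to untreated control cells as the no-loss baseline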
Starred values were filed as active, the others as inactive; u = inconclusive; x = not tested or not shown; [ ] = remark or other dose. Sampled rows, rich in hits. Any-hit rate of the full collection: about 3.3%.

SMILES	FAK inh	NFkB transloc inh	NFkB transloc pot	HIV Rev-RRE inh	Measles CPE	IL1B cytotox
COc1cccc(NCc2ccc([N+](=O)[O-])s2)c1	x	x	x	x	48*	x
CN(C)S(=O)(=O)c1ccc(C(=O)NCc2nnc(SCC(=O)Nc3ccc(F)cc3)n2-c2ccc(F)cc2)cc1	x	x	x	x	4	x
CCCCOCCCNC(=O)c1ccc([N+](=O)[O-])c(C)c1	x	x	x	x	12	x
Cc1ccccc1Cn1nc(C)c(NC(=O)c2cc3n(n2)C(C(F)F)CC(C(F)F)N3)c1C (stereo not given)	0	96*	-96	-5	4	78*
OCCCc1nc2n(n1)C(c1ccccc1)C=C(c1ccccc1)N2 (stereo not given)	2	-4	4	30	5	13
CC1(C)CC(=O)c2cc(C(=O)O)c(=O)n(-c3ccccc3)c2C1	-1	-12	12	3	14	-11
O/N=C1/CCCSc2ccccc21	-7	-48	48*	8	6	6
Cc1cc(C)c2c(=O)[nH]c(SCC(=O)NCCc3ccccc3)nc2n1	1	-10	10	4	8	-18
CCOC(=O)c1ccc(NC(=S)NC(=O)COc2ccccc2)cc1	x	x	x	x	9	x
COc1ccc(-c2noc(CN3C(=O)c4ccccc4C3=O)n2)cc1	2	-10	10	14	37*	2
Cc1ccc(N=Cc2cccc(O)c2O)c(C)c1	8	4	-4	9	42	-6
CC(C)c1ccc(C2NC(=S)NC3=C2C(=O)CC(C)(C)C3)cc1 (stereo not given)	x	x	x	x	5	x
O=C(CSc1nnc(-c2ccc(O)cc2)n1Cc1ccccc1)NNC(=O)c1ccc(Br)cc1	x	x	x	x	5	x
COc1ccc(-c2nc(-c3ccccc3)nc(Cl)c2C#N)cc1	-10	-8	8	0	13	9
COc1cccc(C(=O)CSc2nnc(-c3cc(OC)c(OC)c(OC)c3)o2)c1	0	-12	12	-6	20	24
CC1Cc2cc(-c3csc(NC(=O)Cc4ccccc4)n3)ccc2N1S(C)(=O)=O (stereo not given)	2	-7	7	8	71*	17
Cc1ccc(S(=O)(=O)c2c(N)n(Cc3ccco3)c3nc4ccccc4nc23)cc1	3	-9	9	60*	4	14
O=C(CN1CCCCCC1)N1c2ccccc2C=Cc2ccccc21	-4	31*	-31	2	14	3
Nc1nc(CN2CCN(c3cccc(Cl)c3)CC2)nc(N2CCCc3ccccc32)n1	0	7	-7	5	11	-11
CN(C)S(=O)(=O)c1cccc(C(=O)OCC(=O)NC2CCCc3ccccc32)c1 (stereo not given)	x	x	x	x	28	x
CC1(C)Cc2c(sc3ncn4nc(-c5ccco5)nc4c23)CO1	33*	-16	16	3	x	10
Cc1oc2c(c1C(=O)c1ccc(Cl)cc1)C(=O)C(=O)c1ccccc1-2	16	9	-9	8	0	-26
C1=Nc2c(NCc3ccccc3)ncnc2Oc2ccccc21	2	98*	-98	3	4	91*
CCOC(=O)N1CCN(C(=O)CN(c2ccc3c(c2)OCO3)S(C)(=O)=O)CC1	-11	-15	15	2	8	-13
CC1CCCCC1NS(=O)(=O)c1ccc(S(=O)(=O)NCc2ccncc2)cc1 (stereo not given)	2	-2	2	10	39*	22
SMILES	FAK inh	NFkB transloc inh	NFkB transloc pot	HIV Rev-RRE inh	Measles CPE	IL1B cytotox
O=C1CN(C(=O)c2cc([N+](=O)[O-])ccc2Cl)C(c2ccc(F)cc2)c2cc(F)ccc2N1 (stereo not given)	x	x	x	x	12	x
CC1(C)C=C(c2ccc(O)cc2)CC(C)(C)N1	-7	45*	-45	6	5	-44
CC1=NN(C(=O)c2ccc(Cn3cc([N+](=O)[O-])cn3)cc2)C(O)(C(F)(F)F)C1 (stereo not given)	x	x	x	x	8	x
C=CCNC(=O)C1CC1(c1ccccc1)c1ccccc1 (stereo not given)	x	x	x	x	4	x
O=C(O)C1C2CC3C(OC(=O)C31)C2Cl (stereo not given)	x	x	x	x	11	x
COc1ccc(OC)c(N(CC(=O)Nc2cccnc2)S(C)(=O)=O)c1	-1	-4	4	4	7	3
O=C1c2ccccc2C(O)(Cc2ccccc2)N1C1CCCCC1 (stereo not given)	-3	37*	-37	9	25	92*
CC1(C)CC(=O)C=C(Nc2ccc(S(N)(=O)=O)cc2)C1	-2	34*	-34	5	9	8
Cn1c(-c2c(N)n(C3CCCC3)c3nc4ccccc4nc23)nc2ccccc21	-2	-2	2	58*	12	-16
COc1ccc(C(CC(=O)Nc2cc([N+](=O)[O-])ccc2OC)c2ccccc2)cc1 (stereo not given)	x	x	x	x	11	x
COc1ccc(NC(=O)CCC2CCCCC2)cc1S(=O)(=O)N1CCCCC1	x	x	x	x	6	x
CC(C)C(C(=O)Nc1sc2c(c1C#N)CCCCC2)N1C(=O)c2ccccc2C1=O (stereo not given)	6	-7	7	7	56*	15
CCOC(=O)CSc1nc(C)c2ccccc2n1	1	9	-9	5	5	8
CN(C)S(=O)(=O)N(CC(=O)Nc1ccccc1F)c1ccccc1	1	-6	6	-4	5	79*
Cc1cccc(NS(=O)(=O)c2cc(C(=O)N3CCc4ccccc4C3)ccc2Cl)c1C	3	2	-2	1	3	-25
CCCCC(=O)Nc1sc2c(c1C(=O)OCC)CCC(C=O)=C2Cl	4	88*	-88	4	10	60
CCOC(=O)c1c(-c2ccc(OC)cc2)csc1NC(=O)CSc1ncnc2sccc12	x	x	x	x	43*	x
COc1ccc(N(Cc2cc3cc(OC)ccc3[nH]c2=O)C(=O)c2cccnc2)cc1	2	-8	8	5	4	-34
CCSc1nc2ccccc2n1CC(N)=O	-1	2	-2	5	5	8
Cc1cc(C(=O)O)c(C)n1-c1ccccc1	-3	-27	27	0	40*	8
CCOc1cc(C(c2c(C)[nH][nH]c2=O)c2c(C)[nH][nH]c2=O)ccc1OC(=O)c1cccc([N+](=O)[O-])c1	-2	-6	6	6	37*	16
CCOC(=O)c1c(NC(=O)Cn2nc(C(F)(F)F)cc2C)sc(C)c1C	x	x	x	x	11	x
O=C(NCc1cn(-c2ccccc2)nc1-c1ccc(F)cc1)c1cccc([N+](=O)[O-])c1	x	x	x	x	12	x
COc1c([N+](=O)[O-])c(=O)oc2ccccc12	x	x	x	x	9	x
CC1CCCN(C(=O)N2c3ccccc3Sc3ccccc32)C1 (stereo not given)	0	-19	19	12	22	11
SMILES	FAK inh	NFkB transloc inh	NFkB transloc pot	HIV Rev-RRE inh	Measles CPE	IL1B cytotox
COc1ccc(-n2c(=O)c3c4c(sc3n3c(=S)[nH]nc23)CCCC4)cc1	x	x	x	x	17	x
CCc1cc2cc(C)cc(C)c2nc1SCC(=O)N1CCCC1	2	-33	33	8	7	95*
C/C(Cl)=C\Cn1c(Nc2ccccc2)nc2c1c(=O)n(C)c(=O)n2C	2	-11	11	15	25*	7
Cc1noc(C)c1C(=O)NCCCc1ccccc1	x	x	x	x	38*	x
Cc1ccc(NC(=O)c2cc(C(=O)c3cc(Cl)ccc3O)cn(-c3ccc(C)cc3)c2=O)cc1	x	x	x	x	5	x
CNC(=O)/C=C/c1cccc(C(F)(F)F)c1	x	x	x	x	53*	x

Bioassay records (PubChem)
